Measured values from ChEMBL document CHEMBL1139044, “Design and synthesis of furoxan-based nitric oxide-releasing glucocorticoid derivatives with potent anti-inflammatory activity and improved safety” (2007).
The source made the active and inactive calls. No cut-off for these calls is given here.

Assays:
Mus musculus [1] = experiment: Antiinflammatory activity in mouse assessed as inhibition of xylene induced ear edema; format: functional, organism-based
Osteoblast [2] = experiment: Effect on alkaline phosphatase activity per 100 ml in SD mouse osteoblasts at 1 pmol/L after 48 hrs […]; format: functional
Mus musculus [3] = experiment: Nitric oxide level in SD mouse serum at 92.9 mg/kg for 3 weeks by nitrate reductase assay; format: functional
How it was run: (§1)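 Animals were dosed for 3 weeks (n = 10) with a CMC-Na vehicle group. After the blood pressure readings, […] was drawn from the femoral artery and serum NO (µmol/L) was determined by nitrate reductase assay.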

Rattus norvegicus [4] = species on record: Rattus norvegicus; experiment: Anti-subacute-inflammatory activity in rat assessed as inhibition cotton pellet induced granuloma formation; format: functional, organism-based
Rattus norvegicus [5] = experiment: Anti-acute-inflammatory activity in rat assessed as carrageenan induced paw edema volume at 92.9 mg/kg after 1 hr; format: functional
How it was run: (§2)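 Rats, n = 8 per group, with CMC-Na as the vehicle control. Paw swelling was induced with carrageenan, and edema volume (ml) was recorded hourly from 1 to 6 h. Significance was tested against the CMC-Na group.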

Rattus norvegicus [6] = experiment: Anti-acute-inflammatory activity in rat assessed as carrageenan induced paw edema volume at 23.2 mg/kg after 6 hrs; format: functional; how it was run: as §2
Osteoblast [7] = experiment: Effect on alkaline phosphatase activity per 100 ml in SD mouse osteoblasts at 1 nmol/L after 48 hrs […]; format: functional
Rattus norvegicus [8] = experiment: Anti-acute-inflammatory activity in rat assessed as carrageenan induced paw edema volume at 92.9 mg/kg after 4 hrs; format: functional; how it was run: as §2
Mus musculus [9] = experiment: Antihypertension activity in SD mouse assessed as heart rate at 92.9 mg/kg for 3 weeks; format: functional
How it was run: (§3)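 Animals were assigned to groups (n = 10) and dosed for 3 weeks, with CMC-Na as the vehicle group. Systolic pressure, diastolic pressure and heart rate were recorded 1 h after the last dose using a multi-channel tail-artery blood pressure system.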

Rattus norvegicus [10] = experiment: Anti-acute-inflammatory activity in rat assessed as carrageenan induced paw edema volume at 23.2 mg/kg after 4 hrs; format: functional; how it was run: as §2
Rattus norvegicus [11] = experiment: Anti-acute-inflammatory activity in rat assessed as carrageenan induced paw edema volume at 46.4 mg/kg after 2 hrs; format: functional; how it was run: as §2
Mus musculus [12] = experiment: Nitric oxide level in SD mouse serum at 31 mg/kg for 3 weeks by nitrate reductase assay; format: functional; how it was run: as §1
Rattus norvegicus [13] = species on record: Rattus norvegicus; experiment: Antiinflammatory activity in rat assessed as inhibition of Freund's adjuvant induced arthritis; format: functional, organism-based
Mus musculus [14] = experiment: Antihypertension activity in SD mouse assessed as diastolic arterial pressure at 92.9 mg/kg for 3 weeks; format: functional, Artery; how it was run: as §3
Mus musculus [15] = experiment: Antihypertension activity in SD mouse assessed as systolic arterial pressure at 31 mg/kg for 3 weeks; format: functional, Artery; how it was run: as §3
Rattus norvegicus [16] = experiment: Anti-acute-inflammatory activity in rat assessed as carrageenan induced paw edema volume at 23.2 mg/kg after 1 hr; format: functional; how it was run: as §2
Mus musculus [17] = experiment: Antihypertension activity in SD mouse assessed as diastolic arterial pressure at 31 mg/kg for 3 weeks; format: functional, Artery; how it was run: as §3
Rattus norvegicus [18] = experiment: Anti-acute-inflammatory activity in rat assessed as carrageenan induced paw edema volume at 46.4 mg/kg after 6 hrs; format: functional; how it was run: as §2
Rattus norvegicus [19] = experiment: Anti-acute-inflammatory activity in rat assessed as carrageenan induced paw edema volume at 92.9 mg/kg after 2 hrs; format: functional; how it was run: as §2
Rattus norvegicus [20] = experiment: Anti-acute-inflammatory activity in rat assessed as carrageenan induced paw edema volume at 46.4 mg/kg after 1 hr; format: functional; how it was run: as §2
Rattus norvegicus [21] = experiment: Anti-acute-inflammatory activity in rat assessed as carrageenan induced paw edema volume at 46.4 mg/kg after 5 hrs; format: functional; how it was run: as §2
Rattus norvegicus [22] = experiment: Anti-acute-inflammatory activity in rat assessed as carrageenan induced paw edema volume at 92.9 mg/kg after 3 hrs; format: functional; how it was run: as §2
Rattus norvegicus [23] = experiment: Anti-acute-inflammatory activity in rat assessed as carrageenan induced paw edema volume at 92.9 mg/kg after 5 hrs; format: functional; how it was run: as §2
Rattus norvegicus [24] = experiment: Anti-acute-inflammatory activity in rat assessed as carrageenan induced paw edema volume at 46.4 mg/kg after 3 hrs; format: functional; how it was run: as §2
Osteoblast [25] = experiment: Effect on alkaline phosphatase activity per 100 ml in SD mouse osteoblasts at 0.1 pmol/L after 48 hrs […]
Rattus norvegicus [26] = experiment: Anti-acute-inflammatory activity in rat assessed as carrageenan induced paw edema volume at 92.9 mg/kg after 6 hrs; format: functional; how it was run: as §2
Mus musculus [27] = experiment: Antihypertension activity in SD mouse assessed as heart rate at 31 mg/kg for 3 weeks; format: functional; how it was run: as §3
Rattus norvegicus [28] = experiment: Anti-acute-inflammatory activity in rat assessed as carrageenan induced paw edema volume at 46.4 mg/kg after 4 hrs; format: functional; how it was run: as §2
Rattus norvegicus [29] = experiment: Anti-acute-inflammatory activity in rat assessed as carrageenan induced paw edema volume at 23.2 mg/kg after 2 hrs; format: functional; how it was run: as §2
Rattus norvegicus [30] = experiment: Anti-acute-inflammatory activity in rat assessed as carrageenan induced paw edema volume at 23.2 mg/kg after 5 hrs; format: functional; how it was run: as §2
Mus musculus [31] = experiment: Antihypertension activity in SD mouse assessed as systolic arterial pressure at 92.9 mg/kg for 3 weeks; format: functional, Artery; how it was run: as §3
Osteoblast [32] = experiment: Effect on alkaline phosphatase activity per 100 ml in SD mouse osteoblasts at 10 umol/L after 48 hrs […]; format: functional
Rattus norvegicus [33] = experiment: Anti-acute-inflammatory activity in rat assessed as carrageenan induced paw edema volume at 23.2 mg/kg after 3 hrs; format: functional; how it was run: as §2
Rattus norvegicus [34] = experiment: Antihypertension activity in SD rat assessed as diastolic arterial pressure at 43.4 mg/kg for 3 weeks
Osteoclast [35] = experiment: Increase in survival rate of SD mouse osteoclasts at 10 pmol/L to 100 nmol/L after 48 hrs by TRAP assay; format: functional, cell-based
Osteoclast [36] = experiment: Inhibition of survival rate of SD mouse osteoclasts at 10 umol/L after 48 hrs by TRAP assay; format: functional, cell-based
Rattus norvegicus [37] = experiment: Anti-acute-inflammatory activity in rat assessed as carrageenan induced paw edema volume at 21.7 mg/kg after 4 hrs; format: functional; how it was run: as §2
Osteoclast [38] = experiment: Inhibition of survival rate of SD mouse osteoclasts at 100 nmol/L to 10 umol/L after 48 hrs by TRAP assay; format: functional, cell-based
Rattus norvegicus [39] = experiment: Anti-acute-inflammatory activity in rat assessed as carrageenan induced paw edema volume at 21.7 mg/kg after 3 hrs; format: functional; how it was run: as §2
Rattus norvegicus [40] = experiment: Anti-acute-inflammatory activity in rat assessed as carrageenan induced paw edema volume at 21.7 mg/kg after 2 hrs; format: functional; how it was run: as §2
Rattus norvegicus [41] = experiment: Antihypertension activity in SD rat assessed as systolic arterial pressure at 43.4 mg/kg for 3 weeks
Rattus norvegicus [42] = experiment: Anti-acute-inflammatory activity in rat assessed as carrageenan induced paw edema volume at 21.7 mg/kg after 6 hrs; format: functional; how it was run: as §2
Rattus norvegicus [43] = experiment: Anti-acute-inflammatory activity in rat assessed as carrageenan induced paw edema volume at 21.7 mg/kg after 5 hrs; format: functional; how it was run: as §2
Rattus norvegicus [44] = experiment: Nitric oxide level in SD rat serum at 43.4 mg/kg for 3 weeks by nitrate reductase assay
Rattus norvegicus [45] = experiment: Anti-acute-inflammatory activity in rat assessed as carrageenan induced paw edema volume at 21.7 mg/kg after 1 hr; format: functional; how it was run: as §2
Rattus norvegicus [46] = experiment: Antihypertension activity in SD rat assessed as heart rate at 43.4 mg/kg for 3 weeks

C[C@]12CCC(=O)C=C1CC[C@@H]1[C@@H]2[C@@H](O)C[C@@]2(C)[C@H]1CC[C@]2(O)C(=O)COC(=O)CCC(=O)OCCCCOc1no[n+]([O-])c1S(=O)(=O)c1ccccc1
Activity (Mus musculus [1]): Active

C[C@]12CCC(=O)C=C1CC[C@@H]1[C@@H]2[C@@H](O)C[C@@]2(C)[C@H]1CC[C@]2(O)C(=O)COC(=O)CCC(=O)OCCOCCOc1no[n+]([O-])c1S(=O)(=O)c1ccccc1
Activity (Osteoblast [2]): 2.24 U
Activity (Mus musculus [3]): 40.9 µmol/L
Activity (Rattus norvegicus [4]): Dose-dependent effect
Activity (Rattus norvegicus [5]): 0.12 mL
Activity (Rattus norvegicus [6]): 1.07 mL
Activity (Osteoblast [7]): 2.97 U
Activity (Rattus norvegicus [8]): 0.65 mL
Activity (Mus musculus [9]): 379.3
Activity (Rattus norvegicus [10]): 0.99 mL
Activity (Rattus norvegicus [11]): 0.24 mL
Activity (Mus musculus [12]): 31 µmol/L
Activity (Rattus norvegicus [13]): Active
Activity (Mus musculus [14]): 86.9 mmHg
Activity (Mus musculus [15]): 144.5 mmHg
Activity (Rattus norvegicus [16]): 0.1 mL
Activity (Mus musculus [17]): 97.8 mmHg
Activity (Rattus norvegicus [18]): 0.92 mL
Activity (Rattus norvegicus [19]): 0.22 mL
Activity (Rattus norvegicus [20]): 0.13 mL
Activity (Rattus norvegicus [21]): 0.95 mL
Activity (Rattus norvegicus [22]): 0.41 mL
Activity (Rattus norvegicus [23]): 0.8 mL
Activity (Rattus norvegicus [24]): 0.56 mL
Activity (Osteoblast [25]): 1.89 U
Activity (Rattus norvegicus [26]): 0.81 mL
Activity (Mus musculus [27]): 360.3
Activity (Mus musculus [1]): Active
Activity (Rattus norvegicus [28]): 0.94 mL
Activity (Rattus norvegicus [29]): 0.39 mL
Activity (Rattus norvegicus [30]): 1.12 mL
Activity (Mus musculus [31]): 137.8 mmHg
Activity (Osteoblast [32]): 1.54 U
Activity (Rattus norvegicus [33]): 0.74 mL

CC(CCOc1no[n+]([O-])c1S(=O)(=O)c1ccccc1)OC(=O)CCC(=O)OCC(=O)[C@@]1(O)CC[C@H]2[C@@H]3CCC4=CC(=O)CC[C@]4(C)[C@H]3[C@@H](O)C[C@@]21C (some centres not stated)
Activity (Mus musculus [1]): Active

C[C@]12CCC(=O)C=C1CC[C@@H]1[C@@H]2[C@@H](O)C[C@@]2(C)[C@H]1CC[C@]2(O)C(=O)CO [HYDROCORTISONE]
Activity (Osteoblast [2]): 2.69 U
Activity (Rattus norvegicus [34]): 109.6 mmHg
Activity (Osteoblast [7]): 2.66 U
Activity (Osteoclast [35]): Active
Activity (Osteoclast [36]): Active
Activity (Rattus norvegicus [37]): 0.85 mL
Activity (Osteoclast [38]): Active
Activity (Rattus norvegicus [39]): 0.54 mL
Activity (Osteoblast [25]): 2.07 U
Activity (Rattus norvegicus [40]): 0.25 mL
Activity (Rattus norvegicus [41]): 156.7 mmHg
Activity (Rattus norvegicus [42]): 1.02 mL
Activity (Rattus norvegicus [43]): 0.98 mL
Activity (Rattus norvegicus [44]): 28 µmol/L
Activity (Rattus norvegicus [45]): 0.15 mL
Activity (Osteoblast [32]): 2.26 U
Activity (Rattus norvegicus [46]): 365.2
